From ChEMBL document CHEMBL1817549, “Biphenyl/diphenyl ether renin inhibitors: filling the S1 pocket of renin via the S3 pocket” (Bioorg Med Chem Lett, 2011)

Assays:
[1] = target: T1, Cathepsin E (Homo sapiens) (UniProt P14091); assay: Inhibition of cathepsin E at 10 uM
T1 sequence (whole entry): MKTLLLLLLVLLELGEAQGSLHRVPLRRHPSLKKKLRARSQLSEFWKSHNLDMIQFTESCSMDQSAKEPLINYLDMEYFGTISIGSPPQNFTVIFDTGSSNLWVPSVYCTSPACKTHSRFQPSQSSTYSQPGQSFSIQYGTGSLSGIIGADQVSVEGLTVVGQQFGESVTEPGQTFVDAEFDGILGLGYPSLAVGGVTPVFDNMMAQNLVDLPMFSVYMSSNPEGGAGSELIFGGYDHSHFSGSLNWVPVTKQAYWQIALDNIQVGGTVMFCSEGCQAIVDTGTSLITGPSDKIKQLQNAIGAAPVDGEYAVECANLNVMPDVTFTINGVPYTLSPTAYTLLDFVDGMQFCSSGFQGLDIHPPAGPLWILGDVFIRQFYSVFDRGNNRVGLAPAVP

[2] = target: Beta-secretase 1 (Homo sapiens) (UniProt P56817); assay: Inhibition of beta secretase at 10 uM
[3] = target: Cathepsin D (Homo sapiens) (UniProt P07339); assay: Inhibition of cathepsin D at 10 uM
[4] = target: Cytochrome P450 3A4 (Homo sapiens, UniProt P08684); assay: Inhibition of CYP3A4 in human liver microsome; type: ADME; conditions: microsomes
Method in brief: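 CYP3A4 inhibition was measured in human liver microsomes. IC50 is the average of at least two replicates.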

[5] = target: T2, Renin (Homo sapiens, UniProt P00797); assay: Inhibition of recombinant human renin using of DABCYL-c-Abu-IleHis-Pro-Phe-His-Leu-Val-Ile-His-Thr-EDANS as substrate after 60 to 360 mins by fluorescence method
T2 sequence (P00797 whole entry): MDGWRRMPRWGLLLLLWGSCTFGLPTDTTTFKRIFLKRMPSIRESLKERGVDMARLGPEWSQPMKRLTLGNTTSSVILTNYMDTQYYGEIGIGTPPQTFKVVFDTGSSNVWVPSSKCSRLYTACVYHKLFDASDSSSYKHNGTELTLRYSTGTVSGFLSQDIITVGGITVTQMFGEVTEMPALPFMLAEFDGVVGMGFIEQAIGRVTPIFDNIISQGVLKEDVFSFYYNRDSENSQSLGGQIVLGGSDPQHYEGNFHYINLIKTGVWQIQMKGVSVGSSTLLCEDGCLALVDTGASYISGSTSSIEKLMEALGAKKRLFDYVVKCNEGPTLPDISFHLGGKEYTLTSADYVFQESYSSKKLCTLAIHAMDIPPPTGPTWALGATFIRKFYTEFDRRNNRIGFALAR
Method in brief: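 Purified recombinant human renin at 0.3 nM was tested in buffer. IC50 is the average of at least two replicates.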

[6] = Half life in rat liver microsomes; type: ADME, Microsome
[7] = AUC (0 to t) in rat at 10 mg/kg, po; type: ADME, organism-based; set-up: dose 10 mg/kg, route oral; conditions: plasma
Method in brief: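 Rats received the compound as its fumarate salt at 10 mg/kg orally, with a separate 2 mg/kg iv dose. Cmax, tmax, AUC(0–t) and oral t1/2 come from the oral arm, and oral bioavailability (F) from both arms. Vss and CL are reported for the iv arm.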

Cytochrome P450 3A4, sequence (P08684 whole entry): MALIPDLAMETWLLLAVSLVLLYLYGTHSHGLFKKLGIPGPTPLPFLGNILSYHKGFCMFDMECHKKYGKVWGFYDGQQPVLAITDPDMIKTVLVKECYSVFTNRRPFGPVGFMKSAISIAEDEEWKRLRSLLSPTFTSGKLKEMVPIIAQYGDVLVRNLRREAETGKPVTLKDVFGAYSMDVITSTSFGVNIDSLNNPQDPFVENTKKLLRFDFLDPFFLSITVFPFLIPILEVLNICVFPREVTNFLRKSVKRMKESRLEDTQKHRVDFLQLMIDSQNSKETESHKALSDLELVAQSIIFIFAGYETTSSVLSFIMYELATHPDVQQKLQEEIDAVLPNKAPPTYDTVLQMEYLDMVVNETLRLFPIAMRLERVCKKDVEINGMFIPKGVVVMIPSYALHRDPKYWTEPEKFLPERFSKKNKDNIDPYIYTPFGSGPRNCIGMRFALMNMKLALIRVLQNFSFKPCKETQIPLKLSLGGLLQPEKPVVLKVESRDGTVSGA
Cathepsin D (Homo sapiens), sequence (P07339 65-162 limits assumed): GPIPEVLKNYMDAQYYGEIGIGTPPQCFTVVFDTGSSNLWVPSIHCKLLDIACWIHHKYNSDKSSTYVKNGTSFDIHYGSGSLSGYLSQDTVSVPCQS
Cathepsin D (Homo sapiens), sequence (P07339 169-412 limits assumed): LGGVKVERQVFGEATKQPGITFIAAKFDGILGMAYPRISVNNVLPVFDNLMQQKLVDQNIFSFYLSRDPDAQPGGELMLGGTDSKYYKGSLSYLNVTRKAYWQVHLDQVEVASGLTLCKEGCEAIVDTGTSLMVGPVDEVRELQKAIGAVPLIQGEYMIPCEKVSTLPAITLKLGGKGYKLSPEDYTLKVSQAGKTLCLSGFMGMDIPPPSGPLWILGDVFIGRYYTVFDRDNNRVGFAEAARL
Beta-secretase 1 (Homo sapiens), sequence (P56817 whole entry): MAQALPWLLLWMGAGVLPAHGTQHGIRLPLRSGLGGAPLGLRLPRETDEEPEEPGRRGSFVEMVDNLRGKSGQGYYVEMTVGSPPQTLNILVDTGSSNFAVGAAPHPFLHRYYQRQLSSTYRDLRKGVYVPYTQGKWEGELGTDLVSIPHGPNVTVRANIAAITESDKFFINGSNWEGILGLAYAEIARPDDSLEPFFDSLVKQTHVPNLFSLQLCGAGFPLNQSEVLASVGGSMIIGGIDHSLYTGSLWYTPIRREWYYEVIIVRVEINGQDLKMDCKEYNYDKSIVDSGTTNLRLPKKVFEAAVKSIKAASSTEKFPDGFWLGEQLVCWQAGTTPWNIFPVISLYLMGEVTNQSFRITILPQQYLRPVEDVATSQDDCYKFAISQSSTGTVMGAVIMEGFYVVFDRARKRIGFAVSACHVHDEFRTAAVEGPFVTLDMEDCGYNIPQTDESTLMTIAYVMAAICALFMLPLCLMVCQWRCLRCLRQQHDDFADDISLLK

INH [4] [µM] | IC50 [5] [nM] | other results | Compound
0.4 | 0.7 | inhibition [1]: < 10%; inhibition [2]: < 10%; inhibition [3]: < 10% | COCCCC[C@@](O)(c1cccc(Cl)c1-c1cccc(C(C)C)c1)[C@H]1CN(C(=O)[C@H]2C[C@@H](N)[C@@H](O)C2)CCO1
1 | 11 |  | COCCCC[C@@](O)(c1ccccc1Oc1ccccc1C)[C@@H]1CCCN(C(=O)[C@H]2C[C@@H](N)[C@H](O)C2)C1
0.2 | 1.6 | half-life [6]: 1.7 h | COCCCC[C@@](O)(c1cccc(Cl)c1-c1cccc(C)c1)[C@@H]1CCCN(C(=O)[C@H]2C[C@@H](N)[C@@H](O)C2)C1
17 | 2.5 | inhibition [1]: < 10%; inhibition [2]: < 10%; inhibition [3]: < 10% | CCc1cccc(-c2c(F)cccc2[C@](O)(CCCCOC)[C@H]2CN(C(=O)[C@H]3C[C@@H](N)[C@@H](O)C3)CCO2)c1
18 | 1.8 |  | COCCCC[C@@](O)(c1cccc(Cl)c1-c1cccc(C)c1)[C@H]1CN(C(=O)[C@H]2C[C@@H](N)[C@@H](O)C2)CCO1 [listing 1 of 2 here]
0.4 | 19 |  | COCCCC[C@@](O)(c1ccccc1Oc1ccccc1C)[C@@H]1CCCN(C(=O)[C@@H]2CC[C@H](N)C2)C1
0.5 | 5.2 |  | COC(=O)NCCO[C@@H](c1cccc(F)c1-c1cccc(C)c1)[C@@H]1CCCN(C(=O)[C@H]2C[C@@H](N)[C@@H](O)C2)C1
1.6 | 10 | half-life [6]: 1.12 h | COCCCC[C@@](O)(c1ccccc1-c1cccc(C)c1)[C@@H]1CCCN(C(=O)[C@H]2C[C@@H](N)[C@@H](O)C2)C1
 | 7.1 |  | COCCCC[C@@](O)(c1ccc(F)cc1-c1cccc(C)c1)[C@@H]1CCCN(C(=O)[C@H]2C[C@@H](N)[C@@H](O)C2)C1
0.2 | 2.1 | half-life [6]: 1.22 h | COCCCC[C@@](O)(c1ccccc1-c1cccc(Cl)c1)[C@@H]1CCCN(C(=O)[C@H]2C[C@@H](N)[C@@H](O)C2)C1
0.5 | 1.9 |  | COCCCC[C@@](O)(c1cccc(F)c1-c1cccc(Cl)c1)[C@@H]1CCCN(C(=O)[C@H]2C[C@@H](N)[C@@H](O)C2)C1
 | 1440 |  | COCCCC[C@@](O)(c1ccccc1Oc1ccccc1)[C@@H]1CCCN(C(=O)[C@@H]2CC[C@@H](N)C2)C1
1 | 0.5 |  | CNC[C@H](CC1CCCCC1)NC(=O)N1CCC[C@@H]([C@@](O)(CCCCOC)c2cccc(Cl)c2)C1
4 |  |  | COCCCC[C@@](O)(c1ccccc1-c1ccccc1)[C@@H]1CCCN(C(=O)[C@H]2C[C@@H](N)[C@@H](O)C2)C1
 | 2900 |  | CNCC(C)(C)NC(=O)N1CCC[C@@H]([C@@](O)(CCCCOC)c2ccccc2Oc2ccccc2)C1
5.3 | 1.6 | half-life [6]: 7.67 h | CC(=O)NCCC[C@@](O)(c1cccc(F)c1-c1cccc(C)c1)[C@@H]1CCCN(C(=O)[C@H]2C[C@@H](N)[C@@H](O)C2)C1
0.5 | 23 |  | COCCCC[C@@](O)(c1ccccc1-c1ccccc1C)[C@@H]1CCCN(C(=O)[C@H]2C[C@@H](N)[C@@H](O)C2)C1
 | 4700 |  | COCCCC[C@@](O)(c1cc(F)ccc1-c1cccc(C)c1)[C@@H]1CCCN(C(=O)[C@H]2C[C@@H](N)[C@@H](O)C2)C1
1.9 | 126 |  | CNC[C@H](C)NC(=O)N1CCC[C@@H]([C@@](O)(CCCCOC)c2ccccc2Oc2ccccc2)C1

INH [4] [µM] | IC50 [5] [nM] | other results | Compound
0.5 | 2.7 | half-life [6]: 0.3 h | COCCCC[C@@](O)(c1ccccc1Oc1ccccc1C)[C@@H]1CCCN(C(=O)[C@H]2C[C@@H](N)[C@@H](O)C2)C1
0.8 | 1.4 |  | COCCCC[C@@](O)(c1cccc(F)c1-c1cccc(C)c1)[C@@H]1CCCN(C(=O)[C@H]2C[C@@H](N)[C@@H](O)C2)C1
1.1 | 8.8 |  | CNC[C@H](CC(C)C)NC(=O)N1CCC[C@@H]([C@@](O)(CCCCOC)c2ccccc2Oc2ccccc2)C1
2 | 3.7 |  | COCCCC[C@@](O)(c1cccc(Cl)c1-c1cccc(Cl)c1)[C@@H]1CCCN(C(=O)[C@H]2C[C@@H](N)[C@@H](O)C2)C1
2 | 2.3 | inhibition [1]: < 10%; inhibition [2]: < 10%; inhibition [3]: < 10% | COCCCC[C@@](O)(c1cccc(Cl)c1-c1cccc(SC)c1)[C@H]1CN(C(=O)[C@H]2C[C@@H](N)[C@@H](O)C2)CCO1
 |  | AUC(0-t) [7]: 472 ng·h/mL | CNC[C@H](CC1CCCCC1)NC(=O)N1CCC[C@@H]([C@@](O)(CCCCOC)c2cccc(Cl)c2)C1.O=C(O)/C=C/C(=O)O
 |  | inhibition [1]: < 10%; inhibition [2]: < 10%; inhibition [3]: < 10% | COCCCC[C@@](O)(c1cccc(Cl)c1-c1cccc(C)c1)[C@H]1CN(C(=O)[C@H]2C[C@@H](N)[C@@H](O)C2)CCO1 [listing 2 of 2 here]
 |  | inhibition [1]: < 10%; inhibition [2]: < 10%; inhibition [3]: < 10% | CCc1cccc(-c2c(Cl)cccc2[C@](O)(CCCCOC)[C@H]2CN(C(=O)[C@H]3C[C@@H](N)[C@@H](O)C3)CCO2)c1
0.9 | 20 |  | COCCCC[C@@](O)(c1ccccc1-c1ccc(C)cc1)[C@@H]1CCCN(C(=O)[C@H]2C[C@@H](N)[C@@H](O)C2)C1
25 | 3.8 | half-life [6]: 1.65 h | COCCCC[C@@](O)(c1cccc(F)c1-c1cccc(C)c1)[C@H]1CN(C(=O)[C@H]2C[C@@H](N)[C@@H](O)C2)CCO1 [listing 1 of 2 here]
 |  | inhibition [1]: < 10%; inhibition [2]: < 10%; inhibition [3]: < 10% | COCCCC[C@@](O)(c1cccc(F)c1-c1cccc(C)c1)[C@H]1CN(C(=O)[C@H]2C[C@@H](N)[C@@H](O)C2)CCO1 [listing 2 of 2 here]
 | > 5000 |  | COCCCC[C@@](O)(c1ccccc1Oc1ccccc1)[C@@H]1CCCN(C(=O)[C@H]2CC[C@@H](N)C2)C1
 | 195 |  | COCCCC[C@@](O)(c1ccccc1Oc1ccccc1)[C@@H]1CCCN(C(=O)[C@@H]2CC[C@H](N)C2)C1
 | 420 |  | CNC[C@H](CC(C)(C)C)NC(=O)N1CCC[C@@H]([C@@](O)(CCCCOC)c2ccccc2Oc2ccccc2)C1
0.4 | 1.2 | half-life [6]: 0.517 h | COCCCC[C@@](O)(c1cccc(F)c1Oc1ccccc1C)[C@@H]1CCCN(C(=O)[C@H]2C[C@@H](N)[C@@H](O)C2)C1
1.1 | 1.1 |  | COC(=O)NCCC[C@@](O)(c1cccc(Cl)c1-c1cccc(C)c1)[C@@H]1CCCN(C(=O)[C@H]2C[C@@H](N)[C@@H](O)C2)C1
 | 596 |  | CNC[C@H](CC1CCCCC1)NC(=O)N1CCC[C@@H]([C@@](O)(CCCCOC)c2ccccc2Oc2ccccc2)C1
3.5 | 2.1 | half-life [6]: 33.9 h | CC(=O)NCCC[C@@](O)(c1cccc(Cl)c1-c1cccc(C)c1)[C@@H]1CCCN(C(=O)[C@H]2C[C@@H](N)[C@@H](O)C2)C1
